Measurements: ChEMBL document CHEMBL1122546, “A potent multisubstrate analogue inhibitor of human thymidylate synthetase” (J Med Chem, 1984)

How the values were obtained:
[1] = biological target: T1, Thymidylate synthase (Homo sapiens, UniProt P04818); experiment: Km of dUMP for human thymidylate synthase with variable concentration of dUMP and fixed N5,10-CH2-H4PteGlu (200 uM)
[2] = Apparent Ki value for the inhibition of human thymidylate synthase in the presence of variable conc. of N5,10-CH2-H4PteGlu
Outline: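 Thymidylate synthase purified from HeLa-S3 cells by methotrexate–Sephadex chromatography. Tritium-release assay, 37 °C for 60 min, at pH 7.5 (Tris-HCl) with DTT, NaF, formaldehyde, BSA and sucrose. dUMP (with [5-3H]dUMP, 10:1) fixed at 100 μM; CH2-H4PteGlu varied. Inhibitor tested at several concentrations. Lineweaver–Burk plots; slopes (competitive) or intercepts (noncompetitive) replotted against inhibitor concentration.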

[3] = biological target: T1, Thymidylate synthase; experiment: Inhibitory activity against human thymidylate synthase with variable concentration of dUMP and fixed N5,10-CH2-H4PteGlu (200 uM)
[4] = Apparent Ki value for the inhibition of human thymidylate synthase in the presence of variable conc. of dUMP
Outline: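 Enzyme is HeLa-S3 thymidylate synthase, purified on methotrexate–Sephadex. Tritium release from [5-3H]dUMP (10:1 with dUMP), with dUMP varied and CH2-H4PteGlu fixed at 200 μM. Tris-HCl pH 7.5 buffer with DTT, NaF, formaldehyde, BSA and sucrose; 37 °C, 60 min. Inhibitor at several concentrations; double-reciprocal slopes or intercepts replotted against inhibitor concentration.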

[5] = biological target: T1, Thymidylate synthase; experiment: Inhibitory activity against human thymidylate synthase with variable concentration of N5, 10-CH2-H4PteGlu and fixed dUMP (100 uM)
Outline: (§1)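 HeLa-S3 TS purified on methotrexate–Sephadex. Tritium release from [5-3H]dUMP with dUMP fixed at 100 μM and CH2-H4PteGlu varied, in 150 mM Tris-HCl pH 7.5 with DTT, NaF, formaldehyde, BSA and sucrose. Reactions ran at 37 °C for 60 min, were stopped with TCA, treated with charcoal, and the supernatant counted. Apparent Ki from replots of double-reciprocal slopes (competitive) or intercepts (noncompetitive) against inhibitor concentration.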

[6] = Apparent Ki value for the inhibition of human thymidylate synthase in the presence of variable conc. of N5,10-CH2-H4PteGlu; Ki/Km
Outline: as §1

[7] = Apparent Ki value for the inhibition of human thymidylate synthase in the presence of variable conc. of dUMP; Ki/Km

T1 sequence (P04818 whole entry): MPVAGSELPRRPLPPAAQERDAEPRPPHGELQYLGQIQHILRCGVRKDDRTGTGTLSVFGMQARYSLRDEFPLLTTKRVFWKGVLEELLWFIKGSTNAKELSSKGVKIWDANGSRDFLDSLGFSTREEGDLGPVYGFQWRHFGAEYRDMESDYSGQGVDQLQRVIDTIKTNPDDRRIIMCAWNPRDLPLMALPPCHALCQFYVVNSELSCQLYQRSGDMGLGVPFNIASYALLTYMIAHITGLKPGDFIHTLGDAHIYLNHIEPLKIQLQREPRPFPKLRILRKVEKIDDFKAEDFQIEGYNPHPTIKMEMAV

| Structure (SMILES) | Km [1] [µM] | Ki [3] [µM] | Ki [5] [µM] | Ratio [6] | Ratio [7] | Ratio [2] | Ratio [4] |
| --- | --- | --- | --- | --- | --- | --- | --- |
| O=c1ccn([C@H]2C[C@H](O)[C@@H](COP(=O)(O)O)O2)c(=O)[nH]1 [DEOXYURIDINE MONOPHOSPHATE] | 3 |  |  |  |  |  |  |
| Nc1nc2c(c(=O)[nH]1)N(Cc1cn([C@H]3C[C@H](O)[C@@H](COP(O)O)O3)c(=O)[nH]c1=O)C(CNc1ccc(C(=O)NC(CCC(=O)O)C(=O)O)cc1)CC2 (some centres not stated) |  | 0.058 | 0.25 |  |  | 0.005 | 0.02 |
| CCOC(=O)CCC(NC(=O)c1ccc(N(CC2CCc3nc(N)[nH]c(=O)c3N2)N=O)cc1)C(=O)OCC (configuration not stated) |  | 240 | 150 |  |  |  |  |
| CCOC(=O)CCC(NC(=O)c1ccc(N(CC2CCc3nc(N)nc(O)c3N2)N=O)cc1)C(=O)OCC (configuration not stated) |  |  |  |  |  | 3 | 80 |

Second part, led by results:

| Km [1] [µM] | Ki [3] [µM] | Ki [5] [µM] | Ratio [6] | Ratio [7] | Structure (SMILES) | Ratio [2] | Ratio [4] |
| --- | --- | --- | --- | --- | --- | --- | --- |
|  | 120 | 700 | 14 | 40 | COP(=O)(O)OC[C@H]1O[C@@H](n2cc(CN3c4c(nc(N)[nH]c4=O)CCC3CNc3ccc(C(=O)NC(CCC(=O)O)C(=O)O)cc3)c(=O)[nH]c2=O)C[C@@H]1O (some centres not stated) |  |  |
|  | 150 | 240 | 4.8 | 50 | Nc1nc2c(c(=O)[nH]1)N(Cc1cn([C@H]3C[C@H](O)[C@@H](CO)O3)c(=O)[nH]c1=O)C(CNc1ccc(C(=O)NC(CCC(=O)O)C(=O)O)cc1)CC2 (some centres not stated) |  |  |
